From ChEMBL document CHEMBL1128270 (J Med Chem, 1995)

Tests used:
[1] = Selectivity as the ratio of IC50 value against alpha-1 receptor to that of 5-hydroxytryptamine 1A receptor
Method in brief: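 Ratio of the α1 IC50 to the 5-HT1A IC50 ([3H]-8-OH-DPAT, rat cortex). For α1, male Sprague-Dawley rat cortex membranes were prepared in 50 mM Tris-HCl pH 7.7 with 10 μM pargyline and 0.1% ascorbate.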

[2] = target: T1, Adrenergic receptor alpha-1 (Rattus norvegicus, UniProt P15823+P23944+P43140); test: In vitro binding affinity measured on alpha-1 adrenergic receptor using [3H]prazosin as radioligand.; format: protein assay
T1 sequence (P15823 whole entry): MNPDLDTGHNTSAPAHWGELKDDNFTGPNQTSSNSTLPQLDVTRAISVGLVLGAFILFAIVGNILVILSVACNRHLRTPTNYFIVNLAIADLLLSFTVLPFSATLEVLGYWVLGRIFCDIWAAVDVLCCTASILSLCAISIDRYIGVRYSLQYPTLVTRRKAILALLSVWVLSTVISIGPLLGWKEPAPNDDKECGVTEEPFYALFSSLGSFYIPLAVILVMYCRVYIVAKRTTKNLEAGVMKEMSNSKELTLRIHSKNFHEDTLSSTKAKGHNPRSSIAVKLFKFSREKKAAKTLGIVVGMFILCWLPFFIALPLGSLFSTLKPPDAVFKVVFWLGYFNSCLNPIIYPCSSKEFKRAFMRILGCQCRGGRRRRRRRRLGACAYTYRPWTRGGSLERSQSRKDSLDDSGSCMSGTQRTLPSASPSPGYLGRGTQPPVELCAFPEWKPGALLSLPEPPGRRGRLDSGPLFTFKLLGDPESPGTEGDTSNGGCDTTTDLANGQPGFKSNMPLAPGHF
T1 sequence (P23944 whole entry): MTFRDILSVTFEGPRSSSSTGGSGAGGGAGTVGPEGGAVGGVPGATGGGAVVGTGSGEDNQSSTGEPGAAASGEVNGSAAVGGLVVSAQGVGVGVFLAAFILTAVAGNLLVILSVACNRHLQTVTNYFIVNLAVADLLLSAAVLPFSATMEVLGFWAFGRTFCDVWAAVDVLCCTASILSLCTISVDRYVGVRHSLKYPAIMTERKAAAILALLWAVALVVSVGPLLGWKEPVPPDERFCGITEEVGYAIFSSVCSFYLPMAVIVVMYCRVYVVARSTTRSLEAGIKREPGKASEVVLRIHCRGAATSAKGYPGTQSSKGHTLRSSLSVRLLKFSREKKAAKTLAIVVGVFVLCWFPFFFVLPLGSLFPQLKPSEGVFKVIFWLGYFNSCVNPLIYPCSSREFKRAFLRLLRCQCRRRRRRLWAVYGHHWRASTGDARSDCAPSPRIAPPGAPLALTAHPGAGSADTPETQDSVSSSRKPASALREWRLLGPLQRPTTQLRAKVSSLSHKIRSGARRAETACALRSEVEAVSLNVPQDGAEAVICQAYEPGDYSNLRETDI
T1 sequence (P43140 whole entry): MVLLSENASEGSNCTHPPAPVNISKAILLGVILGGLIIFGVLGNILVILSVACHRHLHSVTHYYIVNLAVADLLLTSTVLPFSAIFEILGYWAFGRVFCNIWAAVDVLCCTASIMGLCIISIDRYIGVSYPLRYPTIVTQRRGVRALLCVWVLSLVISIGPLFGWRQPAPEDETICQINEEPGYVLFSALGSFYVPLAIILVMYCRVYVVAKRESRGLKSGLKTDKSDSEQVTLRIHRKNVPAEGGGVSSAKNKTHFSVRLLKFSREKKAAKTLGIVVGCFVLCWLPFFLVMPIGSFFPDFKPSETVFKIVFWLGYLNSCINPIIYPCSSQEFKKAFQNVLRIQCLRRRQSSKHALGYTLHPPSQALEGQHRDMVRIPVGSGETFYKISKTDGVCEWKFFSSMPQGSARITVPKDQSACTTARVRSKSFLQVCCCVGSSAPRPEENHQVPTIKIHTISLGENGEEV

[3] = target: T2, 5-hydroxytryptamine receptor 1A (Rattus norvegicus, UniProt P19327); test: In vitro binding affinity measured on serotonin 5-hydroxytryptamine 1A receptor using [3H]8-OH-DPAT as radioligand.
T2 sequence (P19327 whole entry): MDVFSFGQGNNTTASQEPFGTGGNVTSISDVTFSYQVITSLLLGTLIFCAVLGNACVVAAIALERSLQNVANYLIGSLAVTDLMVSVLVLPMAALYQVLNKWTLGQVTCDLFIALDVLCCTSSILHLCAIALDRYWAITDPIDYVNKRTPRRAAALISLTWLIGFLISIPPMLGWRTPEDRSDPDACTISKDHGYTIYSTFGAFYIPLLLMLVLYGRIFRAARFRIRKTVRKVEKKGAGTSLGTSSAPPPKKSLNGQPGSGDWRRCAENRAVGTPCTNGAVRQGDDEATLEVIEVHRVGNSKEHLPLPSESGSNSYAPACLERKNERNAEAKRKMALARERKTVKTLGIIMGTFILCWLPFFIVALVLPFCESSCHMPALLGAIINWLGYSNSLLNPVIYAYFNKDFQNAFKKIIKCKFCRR

[4] = test system: Dopamine D2 receptor and serotonin 1a receptor (Rattus norvegicus); test: Selectivity as the ratio of IC50 value against D-2 receptor to that of 5-hydroxytryptamine 1A receptor
[5] = target: D(2) dopamine receptor (Rattus norvegicus, UniProt P61169); test: The compound was evaluated for the binding affinity towards Dopamine receptor D2 binding site using [3H]spiroperidol.
Method in brief: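 IC50 came from 7–9 drug concentrations in triplicate, over 2–4 independent experiments, analysed with EBDA. Specific binding exceeded 75% of total.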

Sequence of D(2) dopamine receptor (P61169 whole entry): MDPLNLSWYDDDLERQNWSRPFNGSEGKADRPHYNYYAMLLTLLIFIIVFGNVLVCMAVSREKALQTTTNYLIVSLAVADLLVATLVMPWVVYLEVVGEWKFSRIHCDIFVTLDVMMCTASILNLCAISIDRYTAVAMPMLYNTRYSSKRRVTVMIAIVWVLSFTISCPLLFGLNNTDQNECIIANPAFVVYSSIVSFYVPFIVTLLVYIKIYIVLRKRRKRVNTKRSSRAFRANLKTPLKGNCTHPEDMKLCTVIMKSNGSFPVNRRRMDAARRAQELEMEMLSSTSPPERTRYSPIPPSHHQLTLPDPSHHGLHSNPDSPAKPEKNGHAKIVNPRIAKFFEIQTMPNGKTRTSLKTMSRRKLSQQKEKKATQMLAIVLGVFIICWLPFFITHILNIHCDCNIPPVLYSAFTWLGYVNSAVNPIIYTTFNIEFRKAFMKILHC

Selectivity [1]: 49 | IC50 [2]: 1960 nM | IC50 [3]: 40.3 nM | Selectivity [4]: 30 | IC50 [5]: 1200 nM
Compound: COc1ccc2c(c1)C(NCCN1CCN(c3ccccc3OC)CC1)CCC2 (stereo not given)
